IC50 data for three compounds are collected here from ChEMBL document CHEMBL1155209, “Synthesis and in vitro study of 14-aryl-14H-dibenzo[a.j]xanthenes as cytotoxic agents” (Bioorg Med Chem Lett, 2009).

Holding throughout (type): functional, cell-based
Test [1] relates to PC-3. As to the kind of experiment: Cytotoxicity against human PC3 cells […] by SRB assay. Particulars: PC-3, 48 h, in the assay text read “48 hrs” for “72 hrs”. In a few lines: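 Human cancer lines from NCI grown in RPMI-1640 (2 mM glutamine, pH 7.4, 10% fetal calf serum, streptomycin/penicillin) at 37 °C, 5% CO2. Cells trypsinized at subconfluence, >98% viable by trypan blue, seeded and grown 24 h, then given test material for 48 h. TCA fixation at 4 °C 1 h, SRB staining, dye dissolved in Tris-HCl pH 10.4, OD 540 nm. Growth inhibition relative to untreated control after blank subtraction.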
In general terms: In SRB staining, fixed cells bind dye roughly in proportion to their protein.

Test [2] deals with COLO 205. In words: Cytotoxicity against human COLO205 cells […] by SRB assay.
The test system of test [3] is SK-N-SH. As to the kind of experiment: Cytotoxicity against human SK-N-SH cells […] by SRB assay.
The test system of test [4] is SW-620. In words: Cytotoxicity against human SW620 cells […] by SRB assay.
The nature of test [5]: Cytotoxicity against human 502713 cells […] by SRB assay.
Test [6] relates to A549. As to the kind of experiment: Cytotoxicity against human A549 cells […] by SRB assay.

Structures are written as SMILES.

What is called IC50 is the concentration needed to halve the response being measured. As for `OCC(O)COc1ccc(C2c3c(ccc4ccccc34)Oc3ccc4ccccc4c32)cc1` (stereo unspecified), the half-inhibitory concentration (IC50) amounted to 63.9 µM in test [1]; 37.9 µM in test [2]; 44 µM in test [3]; 49.1 µM in test [4]; 41.3 µM in test [5]; 128 µM in test [6].

In the case of `COc1cc(C2c3c(ccc4ccccc34)Oc3ccc4ccccc4c32)ccc1O`, the IC50 in test [1] was found to be 61.1 µM; in test [2], 41.9 µM; in test [3], 44.3 µM; in test [4], 54.4 µM; in test [5], 45.4 µM; in test [6], 74.3 µM.

For the compound `O=[N+]([O-])c1ccccc1C1c2c(ccc3ccccc23)Oc2ccc3ccccc3c21`, the concentration for half-maximal inhibition (IC50) in test [1] is 82 µM; in test [3] it was 55 µM; in test [4], 63.2 µM; in test [5] it was 50 µM.
